# Screening results from PubChem BioAssay.
# Rows were chosen to be rich in hits. Some 4.9% of all compounds tested hit in one or more screens of this group.
# HSF1 inh: HSF1 inhibitors in luciferase reporter cells, primary screen, cell-based, NIH3T3, luminescence. NIH3T3-HGL HSE-luciferase, MG132-induced, luminescence 8 h; stronger effect = lower value. activity change, negative = inhibition, % at 7.5 µM (by protocol). 0.77% of 300,000 active;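 active = more than half of replicate wells show activity change below -50%, luminescence cut by over half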;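 also: luciferase reports HSF-1 transcriptional activity via heat shock element; 0% = median of DMSO wells and -100% = zero luminescence signal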
# Hep lipid drop: inhibitors of hepatocyte lipid droplet formation, primary screen, imaging, high-throughput imaging, BODIPY stain; AML12 mouse hepatocytes, oleate lipid droplets; inhibition, % at 6.5 µM; 0.4% of 240,000 active; AID 1656, 2009;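 active = lipid droplet intensity inhibited by at least 50%, with more than 500 cells counted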
#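 Assay system: AML12 mouse liver cells | Compound dosing: One dose, 6.5 µM compound | Read-out basis: Droplet intensity reduction, % inhibition | Measured by: Fluorescence imaging, 20x objective, two fields per well | Schedule: Overnight treatment with compound plus oleate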
# PHOSPHO1 inh: PubChem AID 1565; Phosphoethanolamine/phosphocholine phosphatase (Homo sapiens), Q8TCT1; recombinant PHOSPHO1, absorbance phosphatase assay; inhibition, % at 13.3 µM; 1.1% of 290,000 active; in the data active = inhibition above about 60%
# Target sequence (Q8TCT1 whole entry, looked up): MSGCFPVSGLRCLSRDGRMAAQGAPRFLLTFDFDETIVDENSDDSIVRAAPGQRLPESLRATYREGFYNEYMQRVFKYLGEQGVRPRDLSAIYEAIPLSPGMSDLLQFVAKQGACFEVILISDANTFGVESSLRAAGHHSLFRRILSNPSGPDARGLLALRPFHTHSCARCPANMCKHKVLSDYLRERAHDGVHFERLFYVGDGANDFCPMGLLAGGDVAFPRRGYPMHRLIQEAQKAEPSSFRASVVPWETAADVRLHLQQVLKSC
# CHT block: inhibitors of human choline transporter CHT. High affinity choline transporter 1 (Homo sapiens), Q9GZV3. CHT-expressing cells, membrane potential dye, choline response; stronger effect = lower value. B-score at 10 µM. 0.86% of 310,000 active. AID 488975, 2010;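 active = B-score over 3 SD under the library average, and starting fluorescence ratio not unusually high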;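 also: choline stimulus applied at its EC90 after an EC20 pre-addition; B-score computed on integrated fluorescence ratio after choline addition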
# CHT PAM: CHT positive allosteric modulators, primary screen, cell-based, membrane potential dye, choline EC20 | CHT-expressing cells; stronger effect = higher value; LV-AA mutant CHT in HEK293 cells | B-score at 10 µM | 0.49% of 310,000 active | AID 488977, 2010;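 active = initial fluorescence not abnormally high and integrated response B-score, plate-corrected, over 3 SD above library mean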
# HSF-1 act: HSF-1 activators, primary screen, NIH3T3-HGL cells, MG132 stress, luminescence, single point | NIH3T3-HGL HSF-1 luciferase reporter, 8 h; 100% = twice DMSO control signal | activation, % at 9 µM | 1.7% of 300,000 active;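 active = mean replicate activation of at least 50% with a set share of replicates each reaching 50%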;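 also: 0% = median of the neutral control wells and 100% = twice that signal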
# CHT activ conf: CHT activators, confirmation, cell-based, membrane potential dye, duplicate; shares compounds with CHT PAM; CHT-expressing cells, membrane potential dye fluorescence (FDSS); % of choline EC20–EC90 response window; HEK293 expressing CHT LV-AA mutant; choline added at its EC20; activation, % at 10 µM; 91% of 2,500 active; AID 504833, 2011;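 active = primary screen active, with duplicate mean activation above negative control mean plus 3 SD, cut at about 11% in these data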
# HEK293 MP dye: membrane potential response in parental HEK293 cells, counter-screen for CHT activator project, cell-based, membrane potential dye. AID 623908, 2012. 62% of 2,500 active. ratio readout change at 10 µM, hits read low. shares compounds with CHT PAM. membrane potential dye fluorescence (FDSS); measured after EC20 choline addition;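 active = duplicate-averaged ratio beyond 3 SD from buffer wells, up or down, though filed actives are nearly all decreases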
# * = called active by the depositor; i = inactive; / = no result shown.
SMILES,HSF1 inh,Hep lipid drop,PHOSPHO1 inh,CHT block,CHT PAM,HSF-1 act,CHT activ conf,HEK293 MP dye
C[n+]1c(-c2ccccc2)cc(CCCCc2cc(-c3ccccc3)[n+](C)c(-c3ccccc3)c2)cc1-c1ccccc1,/,5,-1,i,6.8*,/,50*,-64*
CC1CCCCN1Cc1ccc(Cl)nc1 (configuration not stated),-1,16,26,i,i,-15,/,/
O=C(Nc1ccc(OC(=O)N2CCCC2)cc1)N1CCOCC1,-31,-6,-8,i,i,-38,/,/
COc1ccc(-c2cc(-c3ccccc3)[n+](C)c(-c3ccccc3)c2)cc1,-2,2,6,i,i,-1,35*,i
COc1ccc(-n2c(/C=C/c3ccc(O)c(O)c3)nc3ccccc3c2=O)cc1,2,13,20,i,i,6,/,/
Cc1cccc(NP(=O)(Oc2ccccc2)Oc2ccccc2)c1C,7,-33,-20,i,i,-5,/,/
NC(C(=O)O)c1cc(=O)[nH]o1 (configuration not stated),/,/,/,i,i,/,/,/
Cc1ccc(-c2nc(N(C)C3CCN(C)CC3)c3ccccc3n2)cc1,/,27,-2,i,i,/,37*,-68*
O=c1[nH]c(=O)n(Cc2ccco2)c(O)c1C=NCc1cccs1,3,19,21,i,i,-3,/,/
CC1CN=C(NCc2ccccc2Cl)S1 (configuration not stated),2,-2,/,i,i,-4,/,/
CC1CN(c2ccc([N+](=O)[O-])c3cccnc23)CC(C)N1 (configuration not stated),3,/,28,i,i,-12,48*,-84*
Cc1ccccc1NP(=O)(Oc1ccccc1F)Oc1ccccc1F,6,-51,1,i,6.3*,-14,9.9*,i
COc1ccc2[nH]c3c(c2c1)CCN=C3C,/,/,/,i,7.1*,/,47*,-45*
COc1cc(/C=C/c2nc3ccccc3c(=O)n2-c2ccc(O)cc2)ccc1O,15,-2,29,i,i,15,18*,i
O=C(CNC(=O)c1cccc(Cl)c1)Nc1ccc(Br)cc1C(=O)c1ccccc1,14,-14,-4,i,7.7*,9,20*,i
Cc1cc2ccccc2c(=O)n1CC(=O)NCC(=O)N1CCC2(CC1)OCCO2,1,15,20,i,i,-11,/,/
COC(=O)c1c2[n+](cc3cc(OC)c(OC)cc13)CCc1cc(OC)c(OC)cc1-2,-5,/,/,i,i,-22,44*,-49*
CCOC(=O)c1ccc2c(c1)n(Cc1ccccc1)c(C)[n+]2CC,-1,-1,37,i,8.1*,-1,47*,-51*
COc1c2c(cc3c1OCO3)CC[N+](C)=C2,0,-1,40,i,9.2*,1,58*,-60*
COc1ccc(C2NCc3ccc4c(c3-n3cccc32)OCO4)cc1O (configuration not stated),4,-108,0,i,11*,8,16*,i
COc1cccc(CN2CCNCC2)c1,-14,2,8,i,i,11,/,/
Cn1c(=O)n(C)c2cc([N+](=O)[O-])c(N3CCNCC3)cc21,-6,24,4,i,9.7*,5,0,i
CC1CCCCN1CC(O)c1c[nH]c2ccccc12 (configuration not stated),-3,18,20,i,i,0,/,/
COc1ccc(NC2=NC(C)(C)CS2)cc1,12,13,0,i,i,22,/,/
COc1ccc(C2C([N+](=O)[O-])=C(N)Oc3c2c(=O)oc2ccccc32)cc1 (configuration not stated),9,22,1,i,i,33,/,/
